A3A deaminase: APOBEC3A ssDNA deaminase inhibitors, primary screen, selectivity assay for APOBEC3G inhibitor project, biochemical, FAM/TAMRA oligo cleavage fluorescence. AID 493011, 2011. recombinant A3A, FAM/TAMRA ssDNA deamination fluorescence. DNA dC->dU-editing enzyme APOBEC-3A (Homo sapiens), P31941. hit rate 0.41% among 330,000. inhibition, % at 20 µM;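 active means at least 40% inhibition at 20 µM here, with at most 30% in a related deaminase screen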;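 further: plate controls were A3A with DMSO for no effect and wells lacking A3A enzyme for full effect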
AHR act: AHR activators, primary screen, cell-based, luminescence, luciferase reporter, human; AID 2796, 2010; hit rate 2.5% among 320,000; activation, % at 5 µM; AHR-responsive luciferase reporter cells; in the data active means activation above about 47%;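 further: 0% = vehicle wells and 100% = reference agonist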
Target sequence (P35869 whole entry, looked up): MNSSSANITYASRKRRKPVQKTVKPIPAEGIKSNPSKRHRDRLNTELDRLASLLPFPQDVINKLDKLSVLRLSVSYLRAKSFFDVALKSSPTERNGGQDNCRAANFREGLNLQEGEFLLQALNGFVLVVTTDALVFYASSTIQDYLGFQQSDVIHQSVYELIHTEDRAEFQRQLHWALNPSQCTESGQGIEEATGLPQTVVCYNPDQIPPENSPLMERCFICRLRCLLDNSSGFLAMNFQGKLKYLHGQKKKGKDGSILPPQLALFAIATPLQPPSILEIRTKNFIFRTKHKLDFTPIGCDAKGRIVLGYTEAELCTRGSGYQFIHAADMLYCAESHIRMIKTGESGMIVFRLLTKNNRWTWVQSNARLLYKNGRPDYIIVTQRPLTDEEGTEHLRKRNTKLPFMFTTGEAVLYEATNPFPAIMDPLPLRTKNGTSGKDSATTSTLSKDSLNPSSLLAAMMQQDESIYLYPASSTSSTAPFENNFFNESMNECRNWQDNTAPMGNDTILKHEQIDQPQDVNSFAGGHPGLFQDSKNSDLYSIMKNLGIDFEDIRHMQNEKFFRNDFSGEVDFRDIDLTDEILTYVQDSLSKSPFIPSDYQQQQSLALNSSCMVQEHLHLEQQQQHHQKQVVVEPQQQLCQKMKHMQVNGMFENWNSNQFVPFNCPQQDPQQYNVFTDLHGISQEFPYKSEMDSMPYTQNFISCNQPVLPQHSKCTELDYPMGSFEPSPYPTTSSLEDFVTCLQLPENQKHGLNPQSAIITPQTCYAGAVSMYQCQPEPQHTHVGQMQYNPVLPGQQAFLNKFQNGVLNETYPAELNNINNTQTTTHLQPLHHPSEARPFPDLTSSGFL
PolyA inhibitor: polyadenylation inhibitors in yeast reporter cells, primary screen, luminescence, S. cerevisiae; S. cerevisiae SKY197-pL101 polyadenylation reporter, beta-gal luminescence; efflux-impaired pdr1/pdr3 knockout yeast; score 100 = 6 SD above DMSO; hit rate 0.02% among 300,000; AID 1875, 2009; activity score, % at 12 µM;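 active means lowest replicate activity score at least 50, where 100 means six control SD above control mean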;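 further: yeast exposed to compound for 9 h at 30 °C; higher score means more reporter readthrough which indicates perturbed polyadenylation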
UCH37 DUB inh: inhibitors of human UCH37 deubiquitinase, primary screen, biochemical, Ub-AMC cleavage, fluorescence; hit rate 0.33% among 330,000; AID 588478, 2011; purified proteasome/UCH37; Ubiquitin carboxyl-terminal hydrolase isozyme L5 (Homo sapiens), Q9Y5K5; inhibition, % (concentration not given with the values);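 active means mean inhibition over replicate wells above about 20%, limit read from the data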;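 further: 0% = compound-free wells with enzyme and 100% = wells lacking proteasome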
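Material: Human UCH37 enzyme supplied as purified proteasome complex | Schedule: 30 min compound-proteasome preincubation then 25 min substrate reaction, room temperature | Detection: AMC fluorescence from Ub-AMC cleavage, excitation 355 nm, emission 460 nm | Benchmarks: Wells without proteasome as full block, compound-free enzyme plus substrate as uninhibited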
Arr AP2 block: inhibitors of beta-arrestin/AP2 binding, primary screen, biochemical, GPCR trafficking, flow cytometry. hit rate 0.31% among 340,000. inhibition, % at 10 µM. AID 504490, 2011. FITC-arrestin peptide / GST-AP2 beads; AP2 beta2 appendage carries R879A mutation;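 active means inhibition above a set limit, near 3 SD of compounds lacking own fluorescence, cut at about 54% in these data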;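 further: plate controls were DMSO wells for no effect and 5 µM unlabelled arrestin peptide for full effect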
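Measured by: flow cytometry, FL1 (488/535 nm); Material: AP2 appendage R879A on GSH beads; Evaluation: percent response; Timing: pre-incubation 12 min, peptide binding 1 h, room temperature; Also added: 50 nM FITC-arrestin peptide; Medium: PBS with 0.05% Tween 20 and 0.1% BSA.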
A3G deaminase: APOBEC3G DNA deaminase inhibitors, primary screen, biochemical, fluorescence, single-stranded DNA substrate, uHTS; DNA dC->dU-editing enzyme APOBEC-3G (Homo sapiens), Q9HC16; recombinant A3G, ssDNA deamination FAM/TAMRA fluorescence; inhibition, % at 20 µM; hit rate 0.28% among 330,000; AID 493012, 2011;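 active means inhibition of at least 40% at 20 µM, with no more than 30% in the related APOBEC3A deaminase screen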;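 further: plate controls were DMSO wells with A3G for no effect and wells lacking A3G enzyme for full effect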
Active calls of the source: *; ? = inconclusive; . = no result shown. The list is not random: actives were taken first. Their share in the collection is about 3.4%.

SMILES	A3A deaminase	AHR act	PolyA inhibitor	UCH37 DUB inh	Arr AP2 block	A3G deaminase
O=C(O)CC1SC(=NN=Cc2ccc([N+](=O)[O-])cc2)N(c2ccc(O)cc2)C1=O (stereo not drawn)	.	.	.	15	.	.
Cc1ccccc1/C=C/c1nc2ccccc2c(=O)[nH]1	-2	70*	-7	-180	2	-5
Cn1ccnc1SCC(=O)c1c[nH]c2ccccc12	-3	70*	13	4	0	-6
COc1ccc(-c2cc3ccccc3[nH]2)cc1	-3	21	-11	2	-4	-7
Cc1cccc(N2C(=O)N3[C@@H]4c5ccccc5OC[C@@H]4[C@@H](c4ccccc4)[C@]3(C)C2=O)c1	-2	4	-13	2	5	-3
O=C(Nc1nc2nccc(-c3ccccc3)n2n1)C(Cl)(Cl)Cl	6	54*	13	-86	0	0
O=C1/C(=C/c2ccco2)Oc2c1ccc(O)c2CN1CCCCC1	86	2	0	-2	15	72
O=c1cnnc(NN=Cc2ccc3c(c2)OCO3)[nH]1	.	.	.	5	.	.
C[n+]1c2n(c3ccccc31)N=C(c1ccc(Cl)cc1)CS2	-3	64*	?	11	12	-2
C/C(=N\Nc1ccc(Cl)cc1)c1ccccn1	1	68*	-9	.	-5	14
Cc1ccc(NC(C)C(=O)NN=Cc2c[nH]c3ccccc23)cc1 (stereo not drawn)	.	.	.	2	.	.
Cc1cc(C)nc(SCc2ccc(C(=O)NN=Cc3ccco3)cc2)n1	.	.	.	3	.	.
O=C(CN1C(=O)COc2ccccc21)c1ccc(Cl)cc1	-3	50*	3	5	-7	-4
CC(=O)Nc1ccc(C=NNC(=S)NC(C)C)cc1	.	.	.	15	.	.
CCn1cc(/C=C(\NC(=O)c2ccccc2OC)C(=O)NCCCN2CCOCC2)c2ccccc21	-8	3	-12	9	-13	-2
COCCNC(=O)c1cc2c3ccccc3n(C)c2s1	-1	49*	-13	-27	-9	-1
CCOc1ccc(NC(=S)Nc2cccc3cnccc23)cc1	0	60*	-4	0	2	1
Cn1c(N)c(C(=O)Nc2ccc3ccccc3c2)sc1=S	2	93*	-16	1	4	10
NC(=O)CCn1c(C(=O)c2ccc(Cl)cc2)c2ccccc2[n+]1[O-]	-2	9	-11	28*	4	-11
CCCc1c(C(=O)NN=Cc2ccco2)nnn1-c1nonc1N	.	.	.	-5	.	.
Cc1cc(-n2c(SCC(=O)NCc3cccs3)nc3n[nH]c(C)c3c2=N)ccc1Cl	2	70*	10	-3	-10	-3
CCC(C)Nc1nc(N)c([N+](=O)[O-])c(Nc2ccccc2OC)n1 (stereo not drawn)	-2	69*	-57	.	-19	-7
CCOc1c2ccc(C(=O)NCC34CC5CC(CC(C5)C3)C4)cc2nn1CC	3	51*	13	-35	-5	29
CCOC(=O)c1[nH]c2cc3c(cc2c1NC(=O)CN1CC(C)CC(C)C1)OCO3 (stereo not drawn)	-4	56*	0	-50	-4	-4
CCOc1ccccc1NC(=O)c1ccc(Cl)c(NC(=O)CC(c2ccccc2)c2ccccc2)c1	1	80*	13	3	3	1
SMILES	A3A deaminase	AHR act	PolyA inhibitor	UCH37 DUB inh	Arr AP2 block	A3G deaminase
Clc1cccc(C2Nc3cccc4cccc(c34)N2)c1	5	22	15	8	55*	21
COC(=O)c1ccc(CON=Cc2ccc(OC)cc2)o1	.	.	.	3	.	.
Nc1c(C(=O)NN=Cc2cccnc2)oc2nc(-c3ccco3)cc(-c3ccco3)c12	.	.	.	-13	.	.
Cc1nc2ccccc2c(=O)n1N=Cc1cn[nH]c1-c1ccccc1	.	.	.	7	.	.
CC(=O)Nc1cccc(NC(=O)CSc2ncc(C(=O)Nc3ccc(F)cc3)c(=O)n2C)c1	-2	66*	7	9	-9	-48
COCCNC(=O)CCC(=O)NNc1nc2ccccc2c2nc(-c3ccccc3)nn12	-8	60*	-3	5	14	-7
Cc1ncsc1C(=O)Nc1nc2c(s1)CC(C)CC2 (stereo not drawn)	-1	14	16	2	6	-3
CC(CC(=O)Nc1ccc(C)c(Cl)c1)=NNC(=O)c1ccncc1	.	.	.	-3	.	.
CC(C)CNC(=S)N(Cc1ccco1)Cc1cc2cc3c(cc2[nH]c1=O)OCCO3	1	54*	3	-24	10	-7
Cc1ccc2nc(SCC(=O)NC(=O)NCc3ccco3)[nH]c2c1	-3	61*	-11	3	28	-3
CCOC(=O)C1=C(C)N=c2sc(=Cc3cccn3C)c(=O)n2C1c1cccc(OC)c1OC (stereo not drawn)	.	.	.	-3	.	.
COc1cccc(-c2nc(-c3ccccc3)[nH]c(=O)c2C#N)c1	-4	79*	-8	1	6	-5
Cc1nn(C)cc1C=NNC(=S)Nc1ccc(Cl)cc1Cl	.	.	.	2	.	.
CN(Cc1ccccc1)c1nc(-c2ccc([N+](=O)[O-])cc2)nc2ccccc12	-2	1	0	1	6	-4
Cc1c(C=NO)sc2ccccc12	.	.	.	6	.	.
O=C(Nc1ccc(Cl)cc1Cl)NC1CCCC1	-3	53*	14	0	33	-4
CC(C)NC(=O)COc1ccc(/C=N/NS(=O)(=O)c2ccccc2)cc1	-1	3	13	.	2	-6
Cc1nc(SCc2nc3ccccc3[nH]2)c2oc3cc([N+](=O)[O-])ccc3c2n1	2	26	.	6	10	-6
COc1ccc(O)c(-c2cc(-c3cccc(Br)c3)n[nH]2)c1	-3	64*	7	-3	7	-1
NC(=O)C1CCN(c2nc(-c3ccccc3F)cs2)CC1	-4	12	.	3	-5	-6
Cc1cc(C)nc(NC(=O)c2ccc(Cl)c([N+](=O)[O-])c2)n1	-1	21	-8	3	0	-4
